Activity calls are given as the source filed them. The calls are words filed in the database; no cut-off is given here.
Assays:
H460 [1] = assay: Inhibition of PI3K in human H460 cells assessed as Akt phosphorylation at Ser 473 upto 30 uM; assay type: cell-based
Summary of the method: (§1)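 Human NSCLC H-460 cells; PI3K activity read as Akt phosphorylation at Ser 473 and mTOR activity as p70S6 kinase phosphorylation at Thr 389. Compounds were screened at 10 µM, and some up to 30 µM. Activity was reported as % inhibition. LY-294002 served as the reference inhibitor at 30 µM.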

[2] = target: Serine/threonine-protein kinase mTOR (Homo sapiens) (UniProt P42345); assay: Inhibition of mTOR in human H460 cells assessed as p70S6 phosphorylation at Thr 389 upto 30 uM; assay type: cell-based; summary of the method: as §1
[3] = target: Hypoxia-inducible factor 1-alpha (Homo sapiens) (UniProt Q16665); assay: Inhibition of HIF1-alpha at 30 uM
Summary of the method: (§2)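 HRE-driven cell-based reporter gene assay of HIF-1 activation. Activation was induced by hypoxia (1% O2, 94% N2, 5% CO2) or by DFX. Compounds were tested up to 30 µM and an IC50 was derived. YC-1 served as the reference inhibitor.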

H460 [4] = assay: Inhibition of PI3K in human H460 cells assessed as Akt phosphorylation at Ser 473 at 10 uM; assay type: cell-based; summary of the method: as §1
[5] = target: Serine/threonine-protein kinase mTOR (Homo sapiens) (UniProt P42345); assay: Inhibition of mTOR in human H460 cells assessed as p70S6 phosphorylation at Thr 389 at 10 uM; assay type: cell-based; summary of the method: as §1
[6] = target: Hypoxia-inducible factor 1-alpha (Homo sapiens) (UniProt Q16665); assay: Inhibition of HIF1alpha; summary of the method: as §2
[7] = target: Phosphatidylinositol 4,5-bisphosphate 3-kinase catalytic subunit alpha isoform (Homo sapiens, UniProt P42336); assay: Inhibition of human recombinant PI3K-alpha assessed as formation of PI3P from PI by cell free kinase assay
Summary of the method: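 Cell-free kinase assay with recombinant PI3Kα (p110α). The read-out was PI3P formed from the substrate phosphatidylinositol. An IC50 was derived.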

[8] = target: Serine/threonine-protein kinase mTOR (Homo sapiens) (UniProt P42345); assay: Inhibition of mTOR in human H460 cells assessed as 4E-BP1 phosphorylation at 3 uM by Western blot; assay type: cell-based
Summary of the method: (§3)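 H460 cells were stimulated with 20% FCS in the presence of test compound at 3 or 10 µM, alongside untreated and FCS-only controls. Phosphorylation was assessed by Western blot.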

[9] = target: Serine/threonine-protein kinase mTOR (Homo sapiens) (UniProt P42345); assay: Inhibition of mTOR in human H460 cells assessed as 4E-BP1 phosphorylation at 10 uM by Western blot; assay type: cell-based; summary of the method: as §3
[10] = target: T1, Hypoxia inducible factors; HIF-1-alpha, HIF-2-alpha (Homo sapiens, UniProt Q16665+Q99814); assay: Inhibition of hypoxia-induced HIF1 activation in human U251HRE cells by cell based reporter gene assay
[11] = target: T1, Hypoxia inducible factors; HIF-1-alpha, HIF-2-alpha; assay: Inhibition of HIF1 in human U251HRE cells at 10 uM by Western blot; assay type: cell-based
Summary of the method: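 U251-HRE-Luc cells were induced with DFX for 6 h in the presence of test compound at 10 µM, alongside untreated and DFX-only controls. HIF-1 was assessed by Western blot.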

H460 [12] = assay: Inhibition of PI3K in human H460 cells assessed as Akt phosphorylation at 3 uM by Western blot
H460 [13] = assay: Inhibition of PI3K in human H460 cells assessed as Akt phosphorylation at 10 uM by Western blot

Hypoxia-inducible factor 1-alpha (Homo sapiens), sequence (Q16665 whole entry, looked up, canonical isoform): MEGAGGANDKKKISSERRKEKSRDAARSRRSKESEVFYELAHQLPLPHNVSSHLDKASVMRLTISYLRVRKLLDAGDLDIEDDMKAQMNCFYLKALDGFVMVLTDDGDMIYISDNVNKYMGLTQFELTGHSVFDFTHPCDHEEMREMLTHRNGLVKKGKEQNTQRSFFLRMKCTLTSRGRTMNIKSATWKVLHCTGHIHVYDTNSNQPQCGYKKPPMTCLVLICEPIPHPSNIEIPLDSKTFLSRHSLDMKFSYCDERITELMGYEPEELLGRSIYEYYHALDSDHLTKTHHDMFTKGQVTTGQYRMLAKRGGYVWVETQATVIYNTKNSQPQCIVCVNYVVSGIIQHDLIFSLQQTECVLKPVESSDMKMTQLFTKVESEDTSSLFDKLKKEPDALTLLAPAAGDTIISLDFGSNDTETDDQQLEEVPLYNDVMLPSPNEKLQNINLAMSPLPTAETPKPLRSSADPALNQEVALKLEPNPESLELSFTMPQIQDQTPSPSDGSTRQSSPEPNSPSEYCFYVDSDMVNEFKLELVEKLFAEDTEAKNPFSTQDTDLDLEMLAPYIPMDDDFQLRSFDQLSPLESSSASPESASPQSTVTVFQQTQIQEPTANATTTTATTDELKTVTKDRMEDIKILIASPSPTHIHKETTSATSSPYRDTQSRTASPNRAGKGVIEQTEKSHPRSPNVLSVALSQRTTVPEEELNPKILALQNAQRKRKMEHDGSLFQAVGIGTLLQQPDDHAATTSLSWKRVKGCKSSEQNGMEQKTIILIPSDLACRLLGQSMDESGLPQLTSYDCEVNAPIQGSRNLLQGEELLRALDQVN
Phosphatidylinositol 4,5-bisphosphate 3-kinase catalytic subunit alpha isoform, sequence (P42336 whole entry, canonical isoform): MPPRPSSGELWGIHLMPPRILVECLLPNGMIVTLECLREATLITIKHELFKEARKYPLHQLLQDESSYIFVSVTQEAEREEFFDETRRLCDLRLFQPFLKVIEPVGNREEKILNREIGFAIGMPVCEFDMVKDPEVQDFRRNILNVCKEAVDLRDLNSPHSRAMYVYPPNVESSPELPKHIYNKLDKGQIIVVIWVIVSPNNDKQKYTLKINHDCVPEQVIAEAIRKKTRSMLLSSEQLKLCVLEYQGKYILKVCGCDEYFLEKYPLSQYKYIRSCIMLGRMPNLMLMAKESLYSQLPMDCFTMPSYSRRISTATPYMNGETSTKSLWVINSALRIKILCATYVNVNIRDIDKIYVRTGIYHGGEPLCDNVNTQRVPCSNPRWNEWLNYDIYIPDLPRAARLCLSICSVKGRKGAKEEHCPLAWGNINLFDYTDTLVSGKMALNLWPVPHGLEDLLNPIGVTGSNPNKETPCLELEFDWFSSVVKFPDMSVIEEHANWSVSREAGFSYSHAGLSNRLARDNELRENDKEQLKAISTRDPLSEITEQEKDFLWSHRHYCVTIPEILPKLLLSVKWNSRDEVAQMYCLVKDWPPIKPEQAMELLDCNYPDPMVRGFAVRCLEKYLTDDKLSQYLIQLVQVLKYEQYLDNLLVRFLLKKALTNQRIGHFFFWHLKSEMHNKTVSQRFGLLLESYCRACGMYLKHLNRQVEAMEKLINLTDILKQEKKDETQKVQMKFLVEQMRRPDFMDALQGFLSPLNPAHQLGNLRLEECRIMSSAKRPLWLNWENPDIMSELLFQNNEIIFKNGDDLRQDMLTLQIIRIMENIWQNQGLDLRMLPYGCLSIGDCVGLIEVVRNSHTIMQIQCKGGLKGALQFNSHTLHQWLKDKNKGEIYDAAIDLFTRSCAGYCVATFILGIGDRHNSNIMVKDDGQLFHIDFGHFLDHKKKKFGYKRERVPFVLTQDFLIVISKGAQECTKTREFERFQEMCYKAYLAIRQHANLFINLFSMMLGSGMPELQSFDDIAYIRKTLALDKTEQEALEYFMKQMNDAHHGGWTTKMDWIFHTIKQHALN

Which results are given for `COc1ccc2c(OC)c3ccoc3nc2c1`?
Activity (H460 [1]): inactive; Activity [2]: inactive; Activity [3]: inactive

Which results are given for `COc1ccc2c(Sc3ccc([N+](=O)[O-])cc3)c3ccoc3nc2c1`?
inhibition (H460 [4]): 48%; inhibition [5]: 49%; Activity [6]: Active; IC50 [7]: 4 µM; Activity [8]: Active; Activity [9]: Active; IC50 [10]: 3 µM; Activity [11]: Active; Activity (H460 [12]): Active; Activity (H460 [13]): Active

Which results are given for `COc1ccc2c(Oc3cccnc3)c3ccoc3nc2c1`?
inhibition (H460 [4]): 67%; Activity [2]: inactive; Activity [7]: inactive; Activity [10]: inactive

Which results are given for `O=c1cc(N2CCOCC2)oc2c(-c3ccccc3)cccc12`?
inhibition (H460 [1]): 40%; inhibition [2]: 45%

`c1cncc(Oc2c3cc4c(cc3nc3occc23)OCO4)c1` was tested. Which Activity (H460 [1]) did it give?
Its Activity is “inactive”.

What about the inhibition [5] of the same compound?
Its inhibition is 51%.

And the Activity [7]?
Its Activity is “inactive”.

And the Activity [10]?
The Activity was “inactive”.

Which inhibition (H460 [4]) does the source give for `c1cn(-c2c3cc4c(cc3nc3occc23)OCO4)cn1` here?
Its inhibition is 40%.

And the inhibition [5]?
Its inhibition is 45%.

What about the Activity [7] of the same compound?
The Activity was “inactive”.

What about the Activity [10] of the same compound?
The Activity was “inactive”.

How did the Activity (H460 [1]) turn out when `COc1ccc2c(Sc3ccc(Br)cc3)c3ccoc3nc2c1` was run?
The Activity was “inactive”.

What about the Activity [2] of the same compound?
The Activity was “inactive”.

What about the Activity [6] of the same compound?
Its Activity is “inactive”.

What about the Activity [7] of the same compound?
The Activity was “inactive”.

And the Activity [10]?
Its Activity is “inactive”.

How did the Activity (H460 [1]) turn out when `O=[N+]([O-])c1ccc(Oc2c3cc4c(cc3nc3occc23)OCO4)cc1` was run?
The Activity was “inactive”.

What about the inhibition [5] of the same compound?
Its inhibition is 47%.

And the Activity [7]?
Its Activity is “inactive”.

And the Activity [10]?
The Activity was “inactive”.

What does the source list for `COc1ccc2c(Sc3ccc(C#N)cc3)c3ccoc3nc2c1`?
Activity (H460 [1]): inactive; Activity [2]: inactive; Activity [6]: inactive; Activity [7]: inactive; Activity [10]: inactive

For `COc1ccc2c([S+]([O-])c3ccc([N+](=O)[O-])cc3)c3ccoc3nc2c1` (centres undefined), which Activity (H460 [1]) is on record?
Its Activity is “inactive”.

What about the Activity [2] of the same compound?
The Activity was “inactive”.

What about the Activity [6] of the same compound?
The Activity was “inactive”.

And the Activity [7]?
The Activity was “inactive”.

And the Activity [10]?
The Activity was “inactive”.

With `COc1ccc2c(Oc3cccc([N+](=O)[O-])c3)c3ccoc3nc2c1` as the compound, how does the inhibition (H460 [4]) read?
Its inhibition is 43%.

And the Activity [2]?
Its Activity is “inactive”.

And the Activity [7]?
Its Activity is “inactive”.

And the Activity [10]?
The Activity was “inactive”.

What does the source list for `Fc1ccc(Oc2c3cc4c(cc3nc3occc23)OCO4)cc1`?
inhibition (H460 [4]): 45%; Activity [2]: inactive; Activity [7]: inactive; Activity [10]: inactive

Which inhibition (H460 [4]) does the source give for `COc1cc2nc3occc3c(Oc3cccnc3)c2cc1OC` here?
The inhibition was 43%.

What about the Activity [2] of the same compound?
Its Activity is “inactive”.

What about the Activity [7] of the same compound?
The Activity was “inactive”.

What about the Activity [10] of the same compound?
Its Activity is “inactive”.

How did the Activity (H460 [1]) turn out when `COc1ccc2c(Sc3ccc(C(=O)O)cc3)c3ccoc3nc2c1` was run?
The Activity was “inactive”.

And the Activity [2]?
Its Activity is “inactive”.

What about the Activity [6] of the same compound?
The Activity was “inactive”.

And the Activity [7]?
The Activity was “inactive”.

And the Activity [10]?
The Activity was “inactive”.

Which results are given for `O=[N+]([O-])c1cn(-c2c3cc4c(cc3nc3occc23)OCO4)cn1`?
inhibition (H460 [4]): 57%; Activity [2]: inactive; Activity [7]: inactive; Activity [10]: inactive

With `COc1ccc2c(-n3ccnc3)c3ccoc3nc2c1` as the compound, how does the inhibition (H460 [4]) read?
Its inhibition is 64%.

And the Activity [2]?
Its Activity is “inactive”.

What about the Activity [7] of the same compound?
The Activity was “inactive”.

And the Activity [10]?
Its Activity is “inactive”.

What does the source list for `N#Cc1ccc(Oc2c3cc4c(cc3nc3occc23)OCO4)cc1`?
inhibition (H460 [4]): 58%; Activity [2]: inactive; Activity [7]: inactive; Activity [10]: inactive

Which results are given for `COc1ccc2c(Nc3ccc(C(C)=O)cc3)c3ccoc3nc2c1`?
Activity (H460 [1]): inactive; inhibition [5]: 53%; Activity [7]: inactive; Activity [10]: inactive

How did the Activity (H460 [1]) turn out when `COc1cc2nc3occc3c(Sc3ccc([N+](=O)[O-])cc3)c2cc1OC` was run?
Its Activity is “inactive”.

And the Activity [2]?
Its Activity is “inactive”.

What about the Activity [7] of the same compound?
Its Activity is “inactive”.

And the Activity [10]?
Its Activity is “inactive”.

For `COc1cc2nc3occc3c(-n3cnc([N+](=O)[O-])c3)c2cc1OC`, which inhibition (H460 [4]) is on record?
The inhibition was 58%.

What about the Activity [2] of the same compound?
The Activity was “inactive”.

And the Activity [7]?
Its Activity is “inactive”.

What about the Activity [10] of the same compound?
Its Activity is “inactive”.

Which results are given for `O=[N+]([O-])c1ccc(Sc2c3cc4c(cc3nc3occc23)OCO4)cc1`?
Activity (H460 [1]): inactive; inhibition [5]: 44%; Activity [7]: inactive; Activity [10]: inactive

Which results are given for `COc1cc2nc3occc3c(-n3ccnc3)c2cc1OC`?
inhibition (H460 [4]): 64%; Activity [2]: inactive; Activity [7]: inactive; Activity [10]: inactive

`COc1ccc2c(N3CCN(C(C)=O)CC3)c3ccoc3nc2c1` was tested. Which inhibition (H460 [4]) did it give?
The inhibition was 58%.

What about the Activity [2] of the same compound?
The Activity was “inactive”.

What about the Activity [7] of the same compound?
Its Activity is “inactive”.

And the Activity [10]?
Its Activity is “inactive”.
